# CDK5 inh: CDK5/p35 (human) kinase inhibition | Q00535+Q15078 | Recombinant CDK5/p35, ADP-Glo luminescence, 60 min | inhibition, % at 10 µM | actives 0.01% (n = 330,000) | AID 488839;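 active means highest replicate inhibition of at least 50% and at least 75% of replicates reaching 50%; inconclusive means only one of the two criteria met; inactive means both criteria failed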
# Target sequence (Q00535 whole entry, looked up): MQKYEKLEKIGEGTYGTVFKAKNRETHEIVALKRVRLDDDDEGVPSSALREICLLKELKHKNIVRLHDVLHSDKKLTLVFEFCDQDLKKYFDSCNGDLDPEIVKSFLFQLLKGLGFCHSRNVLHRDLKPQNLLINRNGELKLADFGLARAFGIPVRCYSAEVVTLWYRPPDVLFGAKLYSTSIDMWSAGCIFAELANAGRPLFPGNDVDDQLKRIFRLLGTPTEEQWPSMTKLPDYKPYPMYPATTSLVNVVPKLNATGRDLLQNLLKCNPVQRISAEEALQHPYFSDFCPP
# Target sequence (Q15078 whole entry, looked up): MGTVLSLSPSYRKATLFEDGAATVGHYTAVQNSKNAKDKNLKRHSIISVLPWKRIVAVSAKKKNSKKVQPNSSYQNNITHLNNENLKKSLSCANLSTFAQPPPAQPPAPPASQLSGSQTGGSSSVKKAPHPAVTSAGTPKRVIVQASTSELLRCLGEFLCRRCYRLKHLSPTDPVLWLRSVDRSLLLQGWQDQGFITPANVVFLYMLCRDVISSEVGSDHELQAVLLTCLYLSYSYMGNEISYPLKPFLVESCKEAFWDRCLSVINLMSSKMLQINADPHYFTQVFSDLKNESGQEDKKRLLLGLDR
# HIV Env fusion: blocks HIV Env-driven cell-cell fusion | HeLa-JRFL Env/CEM21 cell fusion, luciferase | actives 1.1% (n = 360,000) | inhibition, % at 12.3 µM;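 active means mean replicate inhibition score of at least 50 and every replicate individually at or above 50; inconclusive means only one of the two criteria met; inactive means mean below 50 and not all replicates reaching 50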
# dFosB activator: mouse delta FosB homodimer activation | P13346 | purified delta FosB, TAMRA-CDK5 oligo fluorescence polarization; percent of positive-control signal above neutral wells | activation, % at 25 µM | actives 0.99% (n = 340,000) | AID 493131;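 active means mean activation above about 17%, with every replicate also reaching it, limit read from the data, passing the limit was not always enough; inconclusive means only one of the two conditions met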
# Cneo AK release: causes C. neoformans cell lysis; adenylate kinase release luminescence, 4 h; normalised: neutral wells 0, clomiphene wells 100; actives 0.2% (n = 360,000); lysis activity, % at 15 µM;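 active means mean lysis activity across replicates of at least 80%, whatever share of replicates individually reach that level; inactive means mean lysis activity below 80%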
#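 Test system: log-phase Cryptococcus neoformans yeast cells; Quantity: yeast cell density of 5 × 10^6 cells/mL; Buffer or medium: YPD; Doses: single compound concentration per well; Timing: 4 h at 37 °C static, read 1 h later; Measured by: AK luminescence; Read-out basis: lysis from increased AK signal; Control set: Clomiphene as positive control.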
# PAX8 inh HTS: inhibitors of PAX8 transcriptional activity in RMG-I cells; RMG-I TPO-luciferase reporter, SteadyGlo, 24 h; inhibition, % at 12.6 µM; actives 1.2% (n = 360,000); AID 652154;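 active means mean replicate inhibition at least 60% with every replicate also reaching 60%; inconclusive means only one of the two criteria is met; inactive means mean below 60% and not all replicates reaching 60%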;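 further: luciferase light reporting Pax8 driven TPO promoter activity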
# INS-1E GSIS act: GLuc luminescence reporter in INS-1E cells, primary screen for activators of glucose-dependent secretion of insulin; AID 743287; actives 0.61% (n = 370,000); INS-1E GLuc reporter insulin secretion, 2-3 h; activation, % at 16.6 µM;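 active means lowest replicate activation of at least 40%, so every replicate reaches that level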
# A number is an active result; - = inactive; ? = inconclusive; . = no result given; ! = a repeat was not active. Hits are enriched below; roughly 2.9% of the tested compounds scored in any of these assays.
SMILES,CDK5 inh,HIV Env fusion,dFosB activator,Cneo AK release,PAX8 inh HTS,INS-1E GSIS act
Cc1ccc(S(=O)(=O)N2CCC(=O)N(C(COCc3cccc(C(F)(F)F)c3)Cc3ccccc3)CC2)cc1 (stereo not given),-,56,-,-,-,-
C[C@@H]1CCCCO[C@H](CN(C)Cc2ccc(C(F)(F)F)cc2)[C@@H](C)CN([C@@H](C)CO)C(=O)c2cc(NC(=O)Cc3ccccc3)ccc2O1,.,-,.,-,85,-
Cc1onc(-c2ccccc2)c1C(=O)Nc1ncc([N+](=O)[O-])s1,-,72,-,-,-,-
O=C(NC(=S)Nc1cc(Cl)ccc1N1CCOCC1)c1ccccc1[N+](=O)[O-],-,-,-,340,-,-
COc1cc(C(=O)Oc2ccccc2N)cc(OC)c1OC,-,.,-,92,.,.
CCS(=O)(=O)N1[C@H](CO)[C@@H](c2ccccc2)C12CN(C(=O)C1CCCC1)C2,.,.,.,.,.,-
CCCCCCSc1cccc(-c2nc3ccc(Cl)cn3c2NCc2ccccc2)c1,-,72!,-,-,-,-
O=C1NC(=S)S/C1=C/c1ccc(N2CCOCC2)o1,-,.,49,-,.,.
COCC#Cc1cnc2c(c1)C(=O)N([C@H](C)CO)C[C@@H](C)[C@H](CN(C)C(C)=O)O2,.,-,.,-,.,-
CCOC(=O)c1ccccc1-n1c(C)cc(C2N=C(N)Nc3nc4ccccc4n32)c1C (stereo not given),-,.,45,-,.,-
COc1ccc(-c2[nH]ncc2/C=N/NC(=O)c2ccc(Br)cc2)c(OC)c1,-,.,-,-,-,-
CC=Cc1ccc2n(c1=O)C[C@H]1[C@H](CO)[C@@H](C(=O)Nc3ccccc3)N(CC)[C@@H]21 (mixture of isomers),.,.,.,.,.,-
CCOc1ccc(CCNC(=O)COC(=O)c2cccnc2SC)cc1OCC,-,-,-,.,-,55
N#CC1=C(N)N2C(=C(C#N)C1c1ccc(Br)cc1)Nc1ccccc12 (stereo not given),.,56,.,.,98,-
CNC[C@@H]1OCCCC[C@@H](C)Oc2ccc(N)cc2C(=O)N([C@H](C)CO)C[C@H]1C,.,-,.,-,-,-
CC1(C)CC(=O)C2=C(C1)Oc1ncn(Cc3ccco3)c(=N)c1C2c1ccccc1 (stereo not given),-,.,-,-,.,.
COc1ccc(-c2cn(CC[C@@H]3CC[C@H](NC(=O)Cc4ccccn4)[C@@H](CO)O3)nn2)cc1,.,-,.,-,78.3!,-
O=C(c1ccc(Cl)c(Cl)c1)N1CCC(=O)N(C(COCc2cccc(C(F)(F)F)c2)Cc2ccccc2)CC1 (stereo not given),-,80,-,-,-,-
COc1ccc(S(=O)(=O)Nc2ccc3c(c2)CC(=O)N([C@H](C)CO)C[C@H](C)[C@@H](CN(C)Cc2ccc(C(F)(F)F)cc2)O3)cc1,.,-,.,-,113,.
C[C@@H]1CN([C@@H](C)CO)S(=O)(=O)c2ccc(Br)cc2O[C@H]1CN(C)C,.,-,.,-,.,-
c1coc(-c2nc3c4ccccc4ccn3c2Cc2ccsc2)c1,.,63.4,.,.,-,-
CN1CCN(c2ccc(NC(=O)c3cc4ccccc4o3)cc2)CC1,-,-,-,-,-,.
Cc1ccc(C2(C)NC(=O)N(CC(=O)Nc3ccc(-c4nc5ccc(C)cc5s4)cc3)C2=O)cc1 (stereo not given),-,-,-,-,-,44
CN1CCN(c2ccc(NC(=O)COc3ccccc3Cl)cc2)CC1,-,.,-,-,.,-
O=C(c1ccc(F)cc1)C1CCN(CCCn2c(=O)[nH]c3ccccc32)CC1,.,-,.,.,-,-
SMILES,CDK5 inh,HIV Env fusion,dFosB activator,Cneo AK release,PAX8 inh HTS,INS-1E GSIS act
C[C@H]1CN([C@@H](C)CO)C(=O)c2cc(NC(=O)Cc3cn(C)c4ccccc34)ccc2O[C@@H]1CN(C)C,.,.,.,-,-,-
CO[C@H]1CN(C)C(=O)c2ccc(NC(=O)C3CC3)cc2OC[C@H](C)N(CCC(F)(F)F)C[C@H]1C,.,.,.,-,-,-
C[C@H]1CN([C@@H](C)CO)C(=O)c2cc(C3=CCCCC3)cnc2O[C@@H]1CN(C)S(=O)(=O)c1cn(C)cn1,.,-,.,-,-,-
Nc1nc(N)c2cc([N+](=O)[O-])ccc2n1,-,.,-,-,-,-
C[C@@H]1CCCCO[C@H](CN(C)Cc2ccc(Cl)c(Cl)c2)[C@@H](C)CN([C@@H](C)CO)C(=O)c2cc(NC(=O)Cc3ccccc3)ccc2O1,.,-,.,-,95.6,-
FC(F)Sc1ccc(-n2c(-c3ccc(Cl)cc3)c[n+]3c2CCC3)cc1,-,-,-,.,67,-
O=C1[C@H]2[C@@H](c3ccc(F)cc3)N3C(=O)N(c4ccccc4)C(=O)[C@@]3(Cc3ccc(Cl)cc3)[C@H]2C(=O)N1C1CCCCC1,-,100.4,-,-,-,-
C[C@@H]1CCCCO[C@@H](CN(C)S(=O)(=O)c2cccs2)[C@H](C)CN([C@@H](C)CO)C(=O)c2cc(NS(=O)(=O)c3ccccc3)ccc2O1,.,-,.,-,-,-

# Bioassay records from PubChem BioAssay.
